Bioassay records (PubChem)
Compounds with a hit are over-represented: about 3.9% of the library has one in this group of screens.
CHRM1 PAM = positive allosteric modulators of human M1 muscarinic receptor; 0.088% of 360,000 active; CHO-K1 hM1, Fluo-8 calcium fluorescence, ACh EC20; 0% = ACh EC20, 100% = maximal ACh; activation, % at 3 µM; P11229; in the data active = activation above about 19%, passing the limit was not always enough
Target sequence (P11229 whole entry, looked up): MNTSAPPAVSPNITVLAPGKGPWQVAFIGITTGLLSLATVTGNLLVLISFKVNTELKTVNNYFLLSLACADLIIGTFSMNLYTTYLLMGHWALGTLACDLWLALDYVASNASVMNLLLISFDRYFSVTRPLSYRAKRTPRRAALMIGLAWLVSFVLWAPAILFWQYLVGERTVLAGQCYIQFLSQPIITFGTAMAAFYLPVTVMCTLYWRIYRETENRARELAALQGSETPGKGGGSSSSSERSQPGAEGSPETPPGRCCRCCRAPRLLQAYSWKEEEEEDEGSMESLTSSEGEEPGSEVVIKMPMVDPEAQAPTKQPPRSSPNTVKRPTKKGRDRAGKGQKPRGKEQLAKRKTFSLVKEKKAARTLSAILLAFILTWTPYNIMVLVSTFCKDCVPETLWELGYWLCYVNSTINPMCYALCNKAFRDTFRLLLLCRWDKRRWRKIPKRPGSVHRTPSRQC
M1 ag = human M1 muscarinic receptor agonism. P11229. CHO-K1 hM1, Fluo-8 calcium fluorescence, agonist mode; 0% DMSO, 100% acetylcholine EC100. activation, % at 3 µM. 0.33% of 360,000 active. AID 588814;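 active = activation above the run's mean compound activation plus 3 SD, cut at about 16% in these data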;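 also: peak over basal fluorescence ratio within a 140 s kinetic read after compound addition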
HTR2A ag = mouse HTR2A agonism via beta-arrestin recruitment. P35363. CHO-K1 mHTR2A beta-arrestin complementation, luminescence; percent of 30 µM serotonin response. activation, % at 7.6 µM. 0.66% of 360,000 active;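 active = activation above a run cutoff, the mean activation of all tested compounds plus 3 SD, cut at about 14% in these data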
CHRM1 antagonist = blocks human M1 muscarinic receptor; CHO-K1 hM1, Fluo-8 calcium fluorescence, ACh EC80 antagonist; AID 588852; inhibition, % at 3 µM; 1.3% of 360,000 active;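 active = percent inhibition above its own plate's cutoff, namely the mean of that plate's compound wells plus 3 SD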;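 also: peak over basal fluorescence ratio during 140 s after agonist addition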
TAAR1 antag = human TAAR1 antagonism; Q96RJ0; CHO RD-HGA16 TAAR1, Fluo-8 calcium fluorescence, antagonist; inhibition, % at 3 µM; 1.5% of 360,000 active;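 active = inhibition above a per-plate cutoff, the mean inhibition of test compounds on that plate plus 3 SD, cut at about 49% in these data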
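Test system – hTAAR1-expressing CHO RD-HGA16 cells, Gα16-coupled · Also added – β-PEA at EC80 concentration, post-compound challenge · Compound – 3 µM, single point · Incubation – dye loading 75 min at 37 °C, then 30 min room temperature · Measured by – Fluo-8 intracellular calcium dye fluorescence, real-time kinetic reads · Benchmarks – vehicle and agonist controls · Replicates – singlicate, one well per test compound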
TAAR1 ag = human TAAR1 agonism | 0.99% of 360,000 active | CHO RD-HGA16 TAAR1, Fluo-8 calcium fluorescence; vehicle wells 0%, saturating PEA agonist 100% | AID 624467 | Q96RJ0 | activation, % at 3 µM;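 active = activation above the mean activation of all test compounds in the run plus 3 SD, cut at about 38% in these data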
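Test system: RD-HGA16 (CHO) cells co-expressing Gα16 and hTAAR1 | Doses: Single dose, 3 µM | Schedule: 17-24 h seeding, 75 min 37 °C dye, 30 min RT | Evaluation: % activation from peak over basal fluorescence ratio, DMSO-to-PEA scaled | Technique: Kinetic Fluo-8 calcium fluorescence | Benchmarks: Low control DMSO, high control PEA (EC100)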
TAAR1 ag confirm = confirmation of human TAAR1 agonists; activation, % at 3 µM; 82% of 2,400 active; AID 651783; CHO RD-HGA16 TAAR1, Fluo-8 calcium fluorescence; scaled: DMSO 0%, maximal phenethylamine 100%; shares compounds with TAAR1 ag;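 active = activation above a cutoff set at the run's mean compound activation plus 3 SD, cut at about 39% in these data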
Ga16 nonsel ag = counter-screen for TAAR1 agonists: nonselective agonists in parental cells. shares compounds with TAAR1 ag. CHO-Ga16 parental, Fluo-8 calcium fluorescence; normalized to maximal ATP response, DMSO zero. activation, % at 3 µM. 50% of 2,400 active. AID 651787;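 active = activation above the run cutoff, the mean activation over all tested wells plus 3 SD, cut at about 12% in these data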
TAAR1 desens = TAAR1 response desensitization, agonist counter-screen; shares compounds with TAAR1 ag; 46% of 2,400 active; AID 651951; CHO RD-HGA16 hTAAR1, Fluo-8 calcium, beta-PEA response inhibition; inhibition, % at 3 µM;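 active = inhibition above the run cutoff, the mean inhibition of all test compounds plus 3 SD, cut at about 49% in these data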;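 also: beta-PEA stimulus applied at its EC80; loss of beta-PEA calcium signal after compound pretreatment read as receptor desensitization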
Ga16 nonsel ant = nonselective Ga16 antagonism, counter-screen; shares compounds with TAAR1 ag; CHO-Ga16 ATP-induced calcium, Fluo-8 fluorescence; 39% of 2,400 active; inhibition, % at 3 µM;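 active = inhibition above the plate's mean compound inhibition plus 3 SD, computed per plate, cut at about 22% in these data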
A number is an active result; n = inactive; x = no result shown.

SMILES	CHRM1 PAM	M1 ag	HTR2A ag	CHRM1 antagonist	TAAR1 antag	TAAR1 ag	TAAR1 ag confirm	Ga16 nonsel ag	TAAR1 desens	Ga16 nonsel ant
CCCCCCn1c(=O)[nH]c2nc3cc(N)c(C)cc3nc2c1=O	n	61	n	32	72	118	105	85	n	49
Nc1nc2c(ncn2[C@@H]2O[C@H](C(=O)N[C@H](Cc3ccccc3)C(=O)NCCCc3ccccc3)[C@@H](O)[C@H]2O)c(=O)[nH]1	x	x	x	x	n	n	x	x	x	x
CCC(=NCCc1ccccc1)C1=C(O)CCC1=O	n	n	n	n	87.2	86.5	103.6	n	92.7	n
O=C(NCCCn1ccnc1)c1ccc(COc2ccccc2)o1	n	n	n	n	n	n	x	x	x	x
COc1ccc(N(CC(=O)N2CCc3ccccc3C2)S(C)(=O)=O)cc1OC	n	n	n	n	n	51	n	n	n	n
CN(C)CCCN(C(=O)c1ccc(S(=O)(=O)N2CCc3ccccc32)cc1)c1nc2ccc(F)cc2s1	n	n	n	n	n	51	66	36	57	41
Cc1ccc(-c2noc(CCC(=O)Nc3ccc4c(c3)OCO4)n2)cc1	n	n	n	n	80	83	n	n	n	24
COc1ccc(OC(=O)NCCc2ccccc2)cc1	n	n	n	n	n	57	84	n	73	n
C=CCOC(=O)C(=O)/C=C/c1coc2ccccc2c1=O	n	n	n	n	n	53.4	n	22.5	n	n
Cc1ccc(OCC(=O)NNC(=S)NC(=O)C2CC2)c(C)c1	n	n	n	n	n	49	48	50	n	39
Cc1onc(-c2ccccc2)c1C(=O)NNC(=O)c1ccccc1	n	n	n	n	n	n	x	x	x	x
CC1OC2CC(=O)OC2C2=C1C(=O)c1c(O)cccc1C2=O (configuration not stated)	n	16.3	n	50.3	58.1	64.0	69.3	40.6	70.7	61.6
Cc1ccc(NS(=O)(=O)c2ccc(C(=O)N3CCCCCC3)cc2)cc1	n	n	n	n	n	86	80	52	n	39
COc1ccc(S(=O)(=O)n2nc(OC(=O)c3cccs3)cc2N)cc1	n	n	n	n	n	53.0	n	n	n	n
Cc1ccc(NC(=O)CN2C(=O)S/C(=C/c3ccc(O)c([N+](=O)[O-])c3)C2=O)cc1C	n	n	n	n	80.4	90.9	n	n	n	n
O=CC(=Cc1ccccc1)c1ccccc1	n	n	n	n	n	n	x	x	x	x
O=C1CCCN1c1ccc(S(=O)(=O)NCCOc2ccccc2)cc1	n	n	n	n	n	n	x	x	x	x
Cn1cc(CN2CCCC(CO)(Cc3ccccc3)C2)c2ccccc21 (configuration not stated)	n	n	n	n	n	n	x	x	x	x
COc1ccc(CCN2C(=NC(C)=O)SC3CS(=O)(=O)CC32)cc1OC (configuration not stated)	n	n	n	n	n	n	x	x	x	x
O=C(Nc1cccn(Cc2ccccc2)c1=O)NC1CCCCC1	n	n	n	n	n	43	77	40	n	n
O=C(CN1CCCCC1)NNc1nc(-c2ccccc2)c2cc(Br)ccc2n1	n	n	n	n	n	n	x	x	x	x
Cc1cccc(NC(=O)COC(=O)c2ccc(S(=O)(=O)N3CCCCCC3)cc2)c1	n	n	n	n	n	n	x	x	x	x
COC(=O)[C@]12C[C@H](CC(=O)NCCC(C)C)C(=O)N(Cc3ccc4c(c3)OCO4)C1=C[C@H](C(C)(C)C)O[C@@H]2C	x	x	x	x	n	n	x	x	x	x
Cc1ccc(C(=O)Nc2ccncc2)cc1[N+](=O)[O-]	n	n	n	n	n	n	x	x	x	x
COc1ccc(Cn2cc3c(-c4ccc(F)cc4)nnc-3c3cc(OC)c(OC)cc32)cc1	n	n	n	n	n	n	x	x	x	x
SMILES	CHRM1 PAM	M1 ag	HTR2A ag	CHRM1 antagonist	TAAR1 antag	TAAR1 ag	TAAR1 ag confirm	Ga16 nonsel ag	TAAR1 desens	Ga16 nonsel ant
C=CCN1C(=O)c2n[nH]c(COC)c2C1c1ccc(F)cc1 (configuration not stated)	x	x	x	x	n	n	x	x	x	x
O=C(COc1ccccc1Cl)NCCCNC(=O)c1cnccn1	n	n	n	n	n	n	x	x	x	x
O=C(c1ccccc1)c1ccc(OCC(O)CNCc2ccc(Cl)cc2)cc1 (configuration not stated)	n	n	n	n	n	49	48	17	n	28
CCCCC1O[C@@H](C)[C@@H]2CN3CCc4c([nH]c5ccccc45)[C@@H]3C[C@@H]2N1C (some centres not stated)	x	x	x	x	n	n	x	x	x	x
CN(C)C(=O)COC(=O)/C=C/c1cn(-c2ccccc2)nc1-c1cccs1	n	n	n	n	n	n	x	x	x	x
Cc1oc(=O)c(NC(=O)c2cccc(Cl)c2)cc1C(=O)c1ccccc1	n	n	n	n	n	55	n	n	n	31
NC1=NC2(CCCCC2)N=C(Nc2ccc(Br)cc2)N1	n	n	n	n	n	44	69	n	n	n
COc1ccc(Nc2cc(C)nc(N3CCOCC3)n2)cc1	n	n	n	n	n	49	70	n	n	n
CCCCC(CC)CO (configuration not stated)	n	n	n	n	n	n	x	x	x	x
CN1CCN(C(c2ccc(Br)cc2)c2cc(Cl)c3cccnc3c2O)CC1 (configuration not stated)	n	n	n	n	n	69	121	88	76	43
COC(=O)C1CCN(C(=O)C2CCN(C(=O)[C@@H](NS(=O)(=O)c3ccc(C)cc3)C(C)C)CC2)CC1	n	n	n	n	n	n	x	x	x	x
